In ChEMBL document CHEMBL3217465, “Development of a phosphatase-resistant, L-tyrosine derived LPA1/LPA3 dual antagonist” (Medchemcomm, 2011):
The source made the active and inactive calls. The calls are words filed in the database; no cut-off is given here.

Columns and labels:
[1] = target: Lysophosphatidic acid receptor 1 (Homo sapiens, UniProt Q92633); experiment: Competitive antagonist activity at human LPA1 receptor overexpressed in CHO cells assessed as inhibition of LPA-induced [35S]GTPgammaS binding by liquid scintillation counting; format: functional, cell-based
In short: (§1)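 GTP[γ-³⁵S] binding was measured in membrane fractions containing hLPA1 or hLPA3 from over-expressing CHO cells. LPA concentration-effect curves were run at increasing antagonist concentrations, and Schild analysis was derived from these curves.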

[2] = target: T1, Lysophosphatidic acid receptor 3 (Homo sapiens) (UniProt Q9UBY5); experiment: (§2) Competitive antagonist activity at N-terminal 3XHA-tagged human LPA3 receptor overexpressed in CHO cells assessed as inhibition of LPA-induced [35S]GTPgammaS binding by liquid scintillation counting; format: functional, cell-based; in short: as §1
T1 sequence (whole entry): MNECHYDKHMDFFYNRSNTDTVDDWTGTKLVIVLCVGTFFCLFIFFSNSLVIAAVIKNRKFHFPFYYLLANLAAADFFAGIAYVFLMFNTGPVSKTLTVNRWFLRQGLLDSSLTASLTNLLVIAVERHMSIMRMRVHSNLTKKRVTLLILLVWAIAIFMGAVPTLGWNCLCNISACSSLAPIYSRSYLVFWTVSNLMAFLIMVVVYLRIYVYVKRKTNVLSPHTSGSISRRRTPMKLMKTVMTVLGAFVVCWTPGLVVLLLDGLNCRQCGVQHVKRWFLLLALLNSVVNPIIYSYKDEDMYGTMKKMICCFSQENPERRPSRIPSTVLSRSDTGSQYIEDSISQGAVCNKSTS

A-431 = experiment: Antagonist activity at LPA receptor in human A431 cells assessed as inhibition of LPA-induced intracellular calcium mobilization at 10 uM by Fluo-3 AM-staining based FLIPR assay; format: cell-based
In short: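 A431 human epithelial carcinoma cells, which express LPA1–3 receptor mRNAs, were tested with the test compound at a single concentration of 10 μM against a single concentration of 1-oleoyl LPA. The read-out was inhibition of LPA-induced intracellular calcium release.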

[3] = target: T2, Lysophosphatidic acid receptor 3 (Homo sapiens, UniProt Q9UBY5); experiment: as §2; format: functional, cell-based; in short: as §1
T2 sequence (Q9UBY5 whole entry): T1 sequence (whole entry)

[4] = target: Lysophosphatidic acid receptor 1/lysophosphatidic acid receptor 3 (Rattus norvegicus, UniProt Q8K5E0+P61794); experiment: Antagonist activity at LPAR1/LPAR3 in rat glioma C62B cells assessed as inhibition of LPA-induced reduction in isoproterenol-stimulated [3H]cAMP accumulation by liquid scintillation counting; format: functional, cell-based
In short: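 C62B cells were grown to confluence and labelled with [³H]adenine for 1 h to label ATP pools. They were then stimulated for 2 min with isoproterenol (10 μM), with or without 18:1 LPA (100 nM), and with or without antagonist. Antagonist was given at increasing concentrations to obtain dose-response curves of the block of LPA inhibition of cAMP accumulation.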

[5] = target: T3, Lysophosphatidic acid receptor 3 (Rattus norvegicus) (UniProt Q8K5E0); experiment: Antagonist activity at LPAR3 in rat glioma C62B cells assessed as inhibition of LPA3 agonist-induced reduction in isoproterenol-stimulated [3H]cAMP accumulation by liquid scintillation counting; format: functional, cell-based
T3 sequence (whole entry): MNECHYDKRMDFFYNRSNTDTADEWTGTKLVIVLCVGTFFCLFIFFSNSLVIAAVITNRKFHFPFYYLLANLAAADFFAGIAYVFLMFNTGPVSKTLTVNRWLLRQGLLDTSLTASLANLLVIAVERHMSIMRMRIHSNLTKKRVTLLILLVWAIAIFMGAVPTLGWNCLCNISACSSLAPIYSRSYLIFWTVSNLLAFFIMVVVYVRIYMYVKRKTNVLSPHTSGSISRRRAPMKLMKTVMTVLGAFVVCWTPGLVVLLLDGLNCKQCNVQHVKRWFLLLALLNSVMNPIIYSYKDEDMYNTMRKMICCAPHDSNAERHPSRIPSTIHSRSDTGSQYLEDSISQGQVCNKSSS

[6] = Half life in Wistar rat at 20 mg/kg, iv by LC-MS/MS analysis; format: ADME, organism-based; set-up: dose 20 mg/kg, route intravenous; conditions: in vivo
[7] = target: Lysophosphatidic acid receptor 2 (Homo sapiens) (UniProt Q9HBW0); experiment: Antagonist activity at LPAR2 receptor (unknown origin) assessed as inhibition of LPA-induced [35S]GTPgammaS binding by liquid scintillation counting; format: functional
Sequence of Lysophosphatidic acid receptor 2 (Homo sapiens) (Q9HBW0 whole entry): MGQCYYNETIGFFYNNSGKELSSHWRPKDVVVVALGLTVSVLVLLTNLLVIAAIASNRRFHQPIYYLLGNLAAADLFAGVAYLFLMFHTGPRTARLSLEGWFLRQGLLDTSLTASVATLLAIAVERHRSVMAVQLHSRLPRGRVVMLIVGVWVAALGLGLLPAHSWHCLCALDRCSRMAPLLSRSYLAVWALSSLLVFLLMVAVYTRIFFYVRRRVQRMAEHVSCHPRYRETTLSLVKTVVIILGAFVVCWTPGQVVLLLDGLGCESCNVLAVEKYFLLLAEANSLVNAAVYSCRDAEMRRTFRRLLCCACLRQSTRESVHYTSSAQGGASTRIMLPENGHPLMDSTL

Sequence of Lysophosphatidic acid receptor 1 (Q92633 whole entry): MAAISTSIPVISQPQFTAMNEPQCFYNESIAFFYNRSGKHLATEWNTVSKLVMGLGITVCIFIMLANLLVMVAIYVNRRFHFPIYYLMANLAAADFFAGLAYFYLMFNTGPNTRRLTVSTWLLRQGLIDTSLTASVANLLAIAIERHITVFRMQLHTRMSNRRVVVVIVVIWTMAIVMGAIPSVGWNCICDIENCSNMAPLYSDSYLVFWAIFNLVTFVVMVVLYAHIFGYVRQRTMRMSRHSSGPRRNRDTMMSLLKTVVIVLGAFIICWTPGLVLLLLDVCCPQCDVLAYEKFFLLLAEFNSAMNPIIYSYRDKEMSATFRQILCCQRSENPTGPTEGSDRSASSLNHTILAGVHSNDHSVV

SMILES | inhibition [1] | inhibition [2] | Ki [1] [µM] | Ki [3] [µM] | inhibition (A-431) | further results
CCCCCCCCCCCCCCCC(=O)N[C@H](Cc1ccc(OCc2cc(OCC(F)(F)F)ccn2)cc1)CC(F)P(=O)(O)O (stereo not given in full) |  |  |  |  | Active | 
CCCCCCCCCCCCCCCC(=O)N[C@@H](/C=C(\F)P(=O)(O)O)Cc1ccc(OCc2cc(OCC(F)(F)F)ccn2)cc1 |  |  |  |  | Active | 

Second part, led by results:

inhibition [1] | inhibition [2] | Ki [1] [µM] | Ki [3] [µM] | SMILES | inhibition (A-431) | further results
Active | Active |  |  | Cc1noc(-c2ccc(CSCCC(=O)O)cc2)c1NC(=O)OC(C)c1ccccc1Cl (stereo not given) |  | 
Dose-dependent effect | Dose-dependent effect | 0.143 | 0.512 | CCCCCCCCCCCCCCCC(=O)N[C@@H](/C=C/P(=O)(O)O)Cc1ccc(OCc2cc(OCC(F)(F)F)ccn2)cc1 | Active | Ki [4]: 0.011 µM; inhibition [5]: Dose-dependent effect; half-life [6]: 1.5 h; inhibition [7]: inactive
 |  | 0.084 | 0.048 | CCCCCCCCCCCCCCCCCC(=O)N[C@@H](COP(=O)(O)O)Cc1ccc(OCc2cc(OCC(F)(F)F)ccn2)cc1 |  | 
